Measured values taken from ChEMBL document CHEMBL5608190, “Dehydroabietylamine-substituted trifluorobenzene sulfonamide rhodamine B hybrids as anticancer agents overcoming drug resistance” (Eur J Med Chem, 2024).

How the values were obtained:
[1] = Selectivity index, ratio of IC50 for human CCD-18Co cells to IC50 for human A2780cis cells
Outline: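 Selectivity index calculated as the ratio of the 72 h SRB IC50 in non-malignant CCD18Co fibroblasts to that in A2780cis.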

A2780 = test: Cytotoxicity against human A2780 cells incubated for 72 hrs by SRB assay; format: functional, cell-based; settings: A2780, 72 h
Outline: (§1)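 Cells plated in 96-well format and left 24 h, then exposed to serial dilutions of compound for 72 h; growth read by sulforhodamine B staining. Media held 10 % fetal bovine serum and 1 % penicillin-streptomycin. IC50 taken from dose-response curves, means of 2 independent experiments.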

[2] = Cytotoxicity against human CCD-18Co cells incubated for 72 hrs by SRB assay; format: toxicity, cell-based; outline: as §1
MCF7 = test: Cytotoxicity against human MCF7 cells incubated for 72 hrs by SRB assay; format: functional, cell-based; settings: MCF7, 72 h
Outline: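 Cells plated in 96-well format and left 24 h, then exposed to serial dilutions of compound for 72 h; growth read by sulforhodamine B staining. Media held 10 % fetal bovine serum and 1 % penicillin-streptomycin.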

[3] = Drug accumulation in human HT-29 cells at 500 nM incubated for 30 mins by fluorescence based analysis; format: ADME, cell-based; settings: ht-29, 0.5 h, 0.5 µM
Outline: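 Live-cell imaging in HT29 cells seeded at 20.000 per well and grown 48 h, then switched to phenol-red-free RPMI 1640. Co-treated with compound at 500 nM, HypoxySense 680 (1:2000, CAIX probe) and Hoechst 33342 nuclear stain. Imaged after 30 min by fluorescence microscopy at Ex/Em 385/425 nm (Hoechst), 555/592 nm (compounds) and 630/681 nm (HypoxySense).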

HT-29 = test: Cytotoxicity against human HT-29 cells incubated for 72 hrs by SRB assay; format: functional, cell-based; settings: HT-29, 72 h; outline: as §1
[4] = Cytotoxicity against human A2780cis cells incubated for 72 hrs by SRB assay; format: functional, cell-based; outline: as §1
A549 = test: Cytotoxicity against human A549 cells incubated for 72 hrs by SRB assay; format: functional, cell-based; settings: A549, 72 h; outline: as §1
[5] = Resistance index, ratio of IC50 for human A2780cis cells to IC50 for human A2780cis cells; format: functional; settings: in the assay text read “to IC50 for human A2780 cells” for “to IC50 for human A2780cis cells”
Outline: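 Resistance index calculated as the ratio of the 72 h SRB IC50 in A2780cis to that in parental A2780.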

CCN(CC)c1ccc2c(-c3ccccc3C(=O)N3CCN(C(=O)c4ccc(CCSc5c(F)c(F)c(S(N)(=O)=O)c(NC6CCCCCCCCCCC6)c5F)cc4)CC3)c3ccc(=[N+](CC)CC)cc-3oc2c1.[Cl-]
Ratio IC50 [1]: 1.22
IC50 (A2780): 240 nM
IC50 at 72 h [2]: 550 nM
IC50 (MCF7): 260 nM
Drug uptake [3]: Active
IC50 (HT-29): 320 nM
IC50 [4]: 450 nM
IC50 (A549): 590 nM
Ratio IC50 [5]: 1.87

CCN(CC)c1ccc2c(-c3ccccc3C(=O)N3CCN(C(=O)c4ccc(CCSc5c(F)c(F)c(S(N)(=O)=O)c(NC[C@]6(C)CCC[C@]7(C)c8ccc(C(C)C)cc8CC[C@@H]67)c5F)cc4)CC3)c3ccc(=[N+](CC)CC)cc-3oc2c1.[Cl-]
Ratio IC50 [1]: 2.22
IC50 (A2780): 380 nM
IC50 at 72 h [2]: 1020 nM
IC50 (MCF7): 410 nM
Drug uptake [3]: Active
IC50 (HT-29): 530 nM
IC50 [4]: 460 nM
IC50 (A549): 710 nM
Ratio IC50 [5]: 1.21

COc1cccc2c1C(=O)c1c(O)c3c(c(O)c1C2=O)C[C@@](O)(C(=O)CO)C[C@@H]3O[C@H]1C[C@H](N)[C@H](O)[C@H](C)O1 [DOXORUBICIN]
IC50 at 72 h [2]: 269 nM
IC50 (HT-29): 86 nM
IC50 [4]: 99 nM
IC50 (A549): 23 nM
